Source: ChEMBL document CHEMBL4680304, “Synthesis and evaluation of new phenyl acrylamide derivatives as potent non-nucleoside anti-HBV agents” (Bioorg Med Chem, 2021)
pIC50: −log10 of the molar value.

How the values were obtained:
[1] = Cytotoxicity against human HepG2 2.2.15 cell line assessed as cell viability measured after 72 hrs by MTT assay; format: cell-based; details: HepG2 2.2.15 cells
Outline: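 HepG2 2.2.15 cells were precultured for 24 h, then incubated with compound for 72 h. Viability was read as MTT absorbance at 490 nm relative to untreated cells on the same plate. CC50 is the concentration causing 50% cell death.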

Hepatitis B virus [2] = assay: Antiviral activity against HBV infected in human HepG2 2.2.15 cells assessed as decrease in extracellular viral DNA level at 0.8 uM measured after incubation of 6 days by RT-PCR analysis; format: functional; details: HepG2 2.2.15, 144 h, time 6 day
Outline: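 HepG2 2.2.15 cells, which stably carry the HBV genome, were grown in DMEM with 10% FBS, penicillin/streptomycin and 0.38 mg/mL G418. They were seeded at 2×10^5/well and allowed to recover for 24 h. Cells were then exposed to 0.8 µM compound for 6 days, with medium changed every 2 days. HBV DNA was quantified by real-time PCR and expressed as % inhibition versus control.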

Hepatitis B virus [3] = assay: Antiviral activity against HBV infected in human HepG2 2.2.15 cells assessed as decrease in extracellular viral DNA level measured after incubation of 6 days by RT-PCR analysis; format: functional, organism-based; details: HepG2 2.2.15, 144 h
Outline: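 Cells were HepG2 2.2.15 (stable HBV genome), seeded at 2×10^5/well and recovered for 24 h. Dose-dependent exposure to compound lasted 6 days, with medium replaced every 2 days. HBV DNA was measured by real-time PCR. IC50 is the concentration giving 50% inhibition of HBV DNA replication, reported as mean ± SD of triplicate experiments.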

[4] = Selectivity index, ratio of CC50 for human HepG2 2.2.15 to IC50 of antiviral activity against HBV infected in human HepG2 2.2.15 cells assessed as decrease in extracellular viral DNA level measured after incubation of 6 days by RT-PCR analysis; format: toxicity, cell-based; details: time 6 day, read-out: Selectivity Index
Outline: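 SI was calculated as the CC50 in HepG2 2.2.15 cells (72 h MTT) divided by the IC50 for HBV DNA inhibition. That IC50 came from HepG2 2.2.15 cells treated for 6 days with medium changed every 2 days, with HBV DNA quantified by real-time PCR.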

Hepatitis B virus [5] = assay: Antiviral activity against lamivudine/entecavir-resistant HBV rtL180M/rtM204V/rtT184L mutant infected in human HepG2 2.2.15 cells assessed as inhibition of viral DNA replication measured after incubation of 72 hrs by RT-PCR analysis; format: functional, organism-based; details: for pIC50: HepG2 2.2.15, 72 h
Outline: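 HepG2 cells transiently transfected for 24 h with full-genome HBV plasmid carrying rtL180M + rtM204V + rtT184L, washed, then treated over a dose range for 72 h. HBV DNA replicative intermediates quantified by real-time PCR. IC50 is the concentration giving 50% inhibition of HBV DNA replication, as mean ± SD of triplicate experiments.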

Hepatitis B virus [6] = assay: Antiviral activity against lamivudine/entecavir-resistant HBV rtL180M/rtM204V/rtT184L mutant infected in human HepG2 2.2.15 cells assessed as inhibition of viral DNA replication at 0.8 uM measured after incubation of 72 hrs by RT-PCR analysis relative to control; format: functional
Outline: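 HepG2 cells (2 × 10^5/well) plated 24 h, then transiently transfected for 24 h with plasmid carrying full-genome HBV with rtL180M + rtM204V + rtT184L (wild-type genome in parallel). Washed with PBS, then given fresh medium with compound for 72 h. Intracellular HBV DNA replicative intermediates extracted and quantified by real-time PCR against the wild-type group.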

[7] = Selectivity index, ratio of CC50 for human HepG2 2.2.15 to IC50 of Antiviral activity against lamivudine/entecavir-resistant HBV rtL180M/rtM204V/rtT184L mutant infected in human HepG2 2.2.15 cells assessed as inhibition of viral DNA replication measured after incubation of 72 hrs by RT-PCR analysis relative to control; format: toxicity, cell-based; details: read-out: Selectivity Index
Outline: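 SI is CC50 divided by IC50. CC50 comes from MTT on HepG2 2.2.15 cells, 72 h exposure, absorbance at 490 nm relative to untreated cells. IC50 comes from HepG2 cells transiently transfected with rtL180M + rtM204V + rtT184L HBV plasmid and treated 72 h, with DNA replicative intermediates measured by real-time PCR, triplicate experiments.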

Hepatitis B virus [8] = assay: Antiviral activity against HBV infected in human HepG2 2.2.15 cells assessed as inhibition of pregenomic RNA expression at 1 uM measured after incubation of 6 by RT-PCR analysis relative to control; format: functional; details: HepG2 2.2.15, 144 h, read-out: INH, time 6 day
Outline: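 HepG2 2.2.15 cells were seeded at 6×10^5/well in 6-well plates. They were incubated with 1 µM compound for 6 days. Total cellular RNA was then extracted and pgRNA copies/mL were measured by real-time PCR, giving % inhibition relative to untreated control.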

Compound	CC50 at 72 h [1]	inhibition at 0.8 µM (Hepatitis B virus [2])	further results
COc1ccccc1C(=O)N/C(C(=O)N[C@H](CO)Cc1ccccc1)=C(\Br)c1ccccc1	> 100 µM	11.9%	–
Cc1cccc(/C(Br)=C(/NC(=O)c2ccccc2)C(=O)N[C@H](CO)Cc2ccccc2)c1	> 100 µM	57.3%	–
CN(C)CCCOc1cccc(/C(Br)=C(/NC(=O)c2ccccc2)C(=O)N[C@H](CO)Cc2ccccc2)c1	85.6 µM	37.7%	–
O=C(N[C@H](CO)Cc1ccccc1)/C(NC(=O)c1ccccc1)=C(/Br)c1cccc(C(F)(F)F)c1	> 100 µM	23.1%	–
O=C(N[C@H](CO)Cc1ccccc1)/C(NC(=O)c1ccccc1)=C(/Br)c1cccc([N+](=O)[O-])c1	93.7 µM	2.28%	–
O=C(N[C@H](CO)Cc1ccccc1)/C(NC(=O)c1ccc(F)cc1Cl)=C(/Br)c1ccccc1	> 100 µM	56.1%	–
O=C(N[C@H](CO)Cc1ccccc1)/C(NC(=O)c1cccc(Cl)c1)=C(/Br)c1ccccc1	> 100 µM	5.36%	–
O=C(N[C@H](CO)Cc1ccccc1)/C(NC(=O)c1ccccc1F)=C(/Br)c1ccccc1	> 100 µM	33.6%	–
Cc1ccc(C(=O)N/C(C(=O)N[C@H](CO)Cc2ccccc2)=C(\Br)c2ccccc2)cc1	> 100 µM	47.4%	–
O=C(N[C@H](CO)Cc1ccccc1)/C(NC(=O)c1cc(Cl)cc(Cl)c1)=C(/Br)c1ccccc1	> 100 µM	83.8%	pIC50 (Hepatitis B virus [3]): 6.57; selectivity ratio at 144 h [4]: > 370
O=C(N[C@H](CO)Cc1ccccc1)/C(NC(=O)c1ccccc1)=C(/Br)c1cccc(Br)c1	> 100 µM	14.4%	–
Cc1ccccc1C(=O)N/C(C(=O)N[C@H](CO)Cc1ccccc1)=C(\Br)c1ccccc1	> 100 µM	5.75%	–
COc1cccc(/C(Br)=C(/NC(=O)c2ccccc2)C(=O)N[C@H](CO)Cc2ccccc2)c1	> 100 µM	48.9%	–
Cc1cc(F)ccc1C(=O)N/C(C(=O)N[C@H](CO)Cc1ccccc1)=C(\Br)c1ccccc1	> 100 µM	83.2%	pIC50 (Hepatitis B virus [3]): 6.48; selectivity ratio at 144 h [4]: > 303
COc1cccc(C(=O)N/C(C(=O)N[C@H](CO)Cc2ccccc2)=C(\Br)c2ccccc2)c1	> 100 µM	4.89%	–
O=C(N[C@H](CO)Cc1ccccc1)/C(NC(=O)c1ccc(F)cc1)=C(/Br)c1ccccc1	> 100 µM	74.9%	pIC50 (Hepatitis B virus [3]): 6.42; selectivity ratio at 144 h [4]: > 263; inhibition (Hepatitis B virus [5]): Dose-dependent effect; pIC50 (Hepatitis B virus [5]): 6.37; inhibition at 0.8 µM (Hepatitis B virus [6]): 72.9%; selectivity ratio at 72 h [7]: > 232
O=C(N[C@H](CO)Cc1ccccc1)/C(NC(=O)c1cccc(Br)c1)=C(/Br)c1ccccc1	> 100 µM	2.48%	–

Compound	CC50 at 72 h [1]	inhibition at 0.8 µM (Hepatitis B virus [2])	further results
O=C(N[C@H](CO)Cc1ccccc1)/C(NC(=O)c1ccccc1Cl)=C(/Br)c1ccccc1	> 100 µM	13.9%	–
COc1ccc(C(=O)N/C(C(=O)N[C@H](CO)Cc2ccccc2)=C(\Br)c2ccccc2)cc1	> 100 µM	6.25%	–
O=C(N[C@H](CO)Cc1ccccc1)/C(NC(=O)c1ccc(F)cc1F)=C(/Br)c1ccccc1	> 100 µM	58.1%	–
O=C(N[C@H](CO)Cc1ccccc1)/C(NC(=O)c1ccc(Br)cc1)=C(/Br)c1ccccc1	> 100 µM	43%	–
O=C(N[C@H](CO)Cc1ccccc1)/C(NC(=O)c1ccccc1)=C(/Br)c1cccc(F)c1	> 100 µM	42.6%	–
CC(=O)Oc1cccc(/C(Br)=C(/NC(=O)c2ccccc2)C(=O)N[C@H](CO)Cc2ccccc2)c1	> 100 µM	32.4%	–
O=C(N[C@H](CO)Cc1ccccc1)/C(NC(=O)c1ccccc1)=C(/Br)c1cccc(Cl)c1	> 100 µM	48.2%	–
O=C(N[C@H](CO)Cc1ccccc1)/C(NC(=O)c1ccccc1)=C(/Br)c1cccc(O)c1	99.5 µM	29.6%	–
CN(C)CCOc1cccc(/C(Br)=C(/NC(=O)c2ccccc2)C(=O)N[C@H](CO)Cc2ccccc2)c1	94.7 µM	58.4%	–
O=C(N[C@H](CO)Cc1ccccc1)/C(NC(=O)c1ccc(F)c(F)c1)=C(/Br)c1ccccc1	> 100 µM	73.7%	pIC50 (Hepatitis B virus [3]): 6.32; selectivity ratio at 144 h [4]: > 208
O=C(N[C@H](CO)Cc1ccccc1)/C(NC(=O)c1ccccc1Br)=C(/Br)c1ccccc1	> 100 µM	17.2%	–
O=C(N[C@H](CO)Cc1ccccc1)/C(NC(=O)c1ccc(Cl)cc1)=C(/Br)c1ccccc1	> 100 µM	70.7%	pIC50 (Hepatitis B virus [3]): 6.37; selectivity ratio at 144 h [4]: > 232
O=C(N[C@H](CO)Cc1ccccc1)/C(NC(=O)c1cccc(F)c1)=C(/Br)c1ccccc1	> 100 µM	9.07%	–
CCN(CC)CCOc1cccc(/C(Br)=C(/NC(=O)c2ccccc2)C(=O)N[C@H](CO)Cc2ccccc2)c1	83.6 µM	56.5%	–
O=C(N[C@H](CO)Cc1ccccc1)/C(NC(=O)c1ccc(Cl)cc1Cl)=C(/Br)c1ccccc1	> 100 µM	88%	pIC50 (Hepatitis B virus [3]): 6.72; selectivity ratio at 144 h [4]: > 526; inhibition (Hepatitis B virus [5]): Dose-dependent effect; pIC50 (Hepatitis B virus [5]): 6.74; inhibition at 1 µM (Hepatitis B virus [8]): 63.1%; inhibition at 0.8 µM (Hepatitis B virus [6]): 87%; selectivity ratio at 72 h [7]: > 556
Cc1cccc(C(=O)N/C(C(=O)N[C@H](CO)Cc2ccccc2)=C(\Br)c2ccccc2)c1	> 100 µM	2.94%	–
